Compounds with a hit are over-represented: about 1.2% of the library has one in this group of screens.
Diaph inh CS – diaphorase inhibitors and chemical oxidizers, primary screen, counter-screen for diaphorase-coupled primary assays, biochemical, uHTS, resorufin fluorescence. AID 1217, 2008. 190,000 compounds, 0.69% hits. inhibition, % at 20 µM. diaphorase resazurin-to-resorufin fluorescence, NADH, 16 min; bacterial (C. kluyveri) enzyme, not human;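 active means primary screen inhibition at 20 µM above a set limit, cut at about 50% in these data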
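Test system: bacterial diaphorase enzyme (C. kluyveri); Quantity: 0.14 U/mL diaphorase, enzyme working solution; Times: reaction incubation of 16 min at room temperature; Measured by: fluorescence of resorufin formed from resazurin, Ex 544/Em 590 nm; Benchmarks: positive control minus NADH, DMSO neutral control.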
HKDC1 inhibitor – HKDC1 hexokinase inhibitors, primary screen, biochemical, fluorescence, uHTS; 340,000 compounds, 0.16% hits; recombinant HKDC1, G6PDH/diaphorase resazurin coupled fluorescence; inhibition, % at 20 µM; AID 493160, 2011;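 active means inhibition above about 35% when tested at 20 µM, limit read from the data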
Target sequence (Q2TB90 whole entry, looked up): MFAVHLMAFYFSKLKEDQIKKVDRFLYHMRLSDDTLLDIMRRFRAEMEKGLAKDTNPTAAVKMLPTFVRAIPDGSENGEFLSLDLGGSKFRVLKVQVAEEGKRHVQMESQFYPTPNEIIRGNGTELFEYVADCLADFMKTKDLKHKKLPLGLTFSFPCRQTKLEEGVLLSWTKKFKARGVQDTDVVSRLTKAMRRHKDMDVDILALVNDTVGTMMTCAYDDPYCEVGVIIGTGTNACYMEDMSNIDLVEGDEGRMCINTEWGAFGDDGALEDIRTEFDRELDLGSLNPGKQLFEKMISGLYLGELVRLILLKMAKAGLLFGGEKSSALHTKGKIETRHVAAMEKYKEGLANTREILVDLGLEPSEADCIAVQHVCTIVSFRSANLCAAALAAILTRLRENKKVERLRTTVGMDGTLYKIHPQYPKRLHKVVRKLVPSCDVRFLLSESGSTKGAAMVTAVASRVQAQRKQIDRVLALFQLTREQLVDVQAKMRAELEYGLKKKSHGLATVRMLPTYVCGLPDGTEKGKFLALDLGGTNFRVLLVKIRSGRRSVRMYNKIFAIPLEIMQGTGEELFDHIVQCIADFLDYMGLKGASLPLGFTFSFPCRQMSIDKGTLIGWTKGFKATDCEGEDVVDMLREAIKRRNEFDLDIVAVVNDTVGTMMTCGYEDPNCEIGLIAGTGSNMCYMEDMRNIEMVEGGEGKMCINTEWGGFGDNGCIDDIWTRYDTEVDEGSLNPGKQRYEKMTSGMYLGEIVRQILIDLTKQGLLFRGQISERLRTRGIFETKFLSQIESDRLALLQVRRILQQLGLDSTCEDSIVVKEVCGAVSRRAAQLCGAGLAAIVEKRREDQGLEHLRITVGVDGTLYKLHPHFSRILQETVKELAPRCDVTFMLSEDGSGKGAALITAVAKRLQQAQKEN
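Assay system: recombinant HKDC1 hexokinase; detection: coupled resazurin fluorescence, excitation 525 nm, emission 613 nm; benchmarks: DMSO-plus-enzyme-mix negative control, buffer-substituted positive control; compound dosing: single 20 µM dose; schedule: 90 min at room temperature in dark; also added: glucose plus 1 mM ATP as hexokinase substrates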
G6PDH CS – L. mesenteroides G6PDH inhibitors, counter-screen for G6PDH-coupled screening assays, biochemical, Leuconostoc mesenteroides enzyme | 200,000 compounds, 0.12% hits | Purified L. mesenteroides G6PDH, diaphorase/resazurin coupled fluorescence, 45 min | AID 1020, 2008 | inhibition, % at 5 µM; in the data active means inhibition above about 50%
PfGluPho inh – PfG6PD enzyme inhibitors, primary screen, biochemical, fluorescence intensity, uHTS | glucose-6-phosphate dehydrogenase-6-phosphogluconolactonase (Plasmodium falciparum 3D7) | PfGluPho enzyme, NADPH resazurin-diaphorase fluorescence | inhibition, % at 20 µM | 350,000 compounds, 0.78% hits;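 active means inhibition reaching at least a set limit at 20 µM in the primary screen, cut at about 59% in these data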
PfGluPho conf – PfG6PD inhibitors, hit retest, confirmation, biochemical, fluorescence intensity, single concentration. shares compounds with PfGluPho inh. recombinant PfGluPho, NADPH-diaphorase-resazurin fluorescence. inhibition, % at 20 µM. 2,400 compounds, 34% hits. AID 504753, 2011;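 active means inhibition of at least 50% at 20 µM in any single replicate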
Diaphorase 10uM – diaphorase inhibitors and chemical oxidizers, confirmation, counter-screen for P. falciparum G6PD inhibitor project, biochemical, fluorescence intensity, 10 µM NADPH; 820 compounds, 39% hits; inhibition, % at 20 µM; diaphorase-coupled resazurin reduction, NADPH 10 uM; AID 504862, 2011; shares compounds with PfGluPho inh;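 active means average inhibition reaching 50% or more with the compound at 20 µM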;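 further: resorufin red fluorescence formed as diaphorase reduces resazurin using NADPH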
Diaph ctr 30uM – diaphorase inhibitors and chemical oxidizers, confirmation, counter-screen for P. falciparum G6PD inhibitor project, biochemical, fluorescence intensity, 30 µM NADPH | shares compounds with PfGluPho inh | Diaphorase/resazurin coupled assay, resorufin fluorescence | inhibition, % at 20 µM | 820 compounds, 29% hits | AID 504863, 2011;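 active means inhibition averaging 50% or more, tested at 20 µM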
Numbers stand for hits; - = inactive; . = not tested or not shown.

SMILES	Diaph inh CS	HKDC1 inhibitor	G6PDH CS	PfGluPho inh	PfGluPho conf	others
Cc1cccc(/N=C/c2c(O)[nH]c3ccccc23)n1	-	-	-	65	-
CC[C@]1(C(=O)OC)[C@H]2C(=O)N(C)C(=O)[C@H]2[C@H]2CN=C(SCc3ccc(C#N)cc3)N21	.	-	.	-	.
COc1ccc(CCN(C)Cc2ccc(OC)c(OCc3ccccc3)c2)cc1OC	-	-	-	-	.
Cc1noc(C)c1CSCC(=O)OCC(=O)Nc1ccc(OC(F)(F)F)cc1	.	.	.	-	.
Cc1ccc(NC2CCCN(C(=O)CCn3nccc3C)C2)cc1C (centres undefined)	.	-	.	-	.
O=C(COC(=O)C12CC3CC(CC(Br)(C3)C1)C2)Nc1cccc(S(=O)(=O)N2CCOCC2)c1	.	-	.	-	.
COc1ccccc1-c1nnc(SC(C)C(=O)Nc2ccc(C(N)=O)cc2)o1 (centres undefined)	.	-	.	-	.
COc1ccc([N+](=O)[O-])cc1NC(=O)CSCc1ccccc1	-	-	-	-	.
Clc1ccc(-c2nc3ccc(Br)cn3c2Cc2ccccc2)cc1	.	.	.	88	-
Nc1nc(-c2cc(O)ccc2[N+](=O)[O-])cc(-c2ccccc2)c1[N+](=O)[O-]	.	-	.	75.5	-
c1csc(-c2nn3c(C4COc5ccccc5O4)nnc3s2)c1 (centres undefined)	-	-	-	59	-
CNc1nc(-c2ccccc2)[n+](-c2ccc(C)cc2)s1	-	-	-	108.4	107.1	Diaphorase 10uM=-;Diaph ctr 30uM=-
Cc1ccc(OS(=O)(=O)c2c(C)nn(C)c2Cl)c(C)c1	.	-	.	75.1	-
COc1ccc(OC)c(S(=O)(=O)NCC(c2ccc3c(c2)OCO3)N2CCOCC2)c1 (centres undefined)	.	-	.	-	.
CC(C)OP(=O)(c1ccc(N(C)C)cc1)C(O)c1ccc(N(C)C)cc1 (centres undefined)	.	-	.	67.8	-
CN1CCN(C(=O)CCCN2C(=O)/C(=C/c3ccccc3)SC2=S)CC1	.	-	.	-	.
CCOC(=O)C1=CN(Cc2cccc(F)c2)S(=O)(=O)N(CC)C1c1ccc(C(F)(F)F)cc1 (centres undefined)	.	-	.	-	.
Clc1ccc(C2=NCCN2)cc1	-	-	-	-	.
CNC(=S)N/N=C/c1ccc(N(C)C)cc1	.	-	.	-	.
CCOC(=O)Cc1csc(NC(=O)c2cc3c(s2)CCCC3)n1	-	-	-	-	.
CC1(OC(=O)C2CCCC2)C(=O)C=C2C=C(c3ccsc3)N(CCc3ccccn3)C=C2C1=O (centres undefined)	.	-	.	69.5	-
Cc1ccc(S(=O)(=O)Nc2ccc3cn[nH]c3c2)c(C)c1	.	-	.	-	.
O=c1[nH]c(NCCO)c(N=Cc2ccccc2)c(=O)[nH]1	.	-	.	68	104	Diaphorase 10uM=79;Diaph ctr 30uM=-
C=C(C)CN(CC)c1nc(N)c2c(N)nc3c(c2c1C#N)CC(=O)N3C12CC3CC(CC(C3)C1)C2	-	-	-	-	.
COCc1cc(=O)n2[nH]c(C(C)(C)C)cc2n1	.	-	.	61.0	48.4	Diaphorase 10uM=-;Diaph ctr 30uM=-
SMILES	Diaph inh CS	HKDC1 inhibitor	G6PDH CS	PfGluPho inh	PfGluPho conf	others
CC(=O)Nc1cccc(NC(=O)c2cc3ccccc3o2)c1	-	-	-	-	.
Nc1c(C(=O)N2CCCCC2)sc(=S)n1-c1ccccc1	-	-	-	78.8	-
COC1=CC(=O)C=C(OC)C1(O)CC(C)=O	.	-	.	68	54	Diaphorase 10uM=-;Diaph ctr 30uM=-
CCCc1cc(C(=O)Nc2cccc([N+](=O)[O-])c2)cs1	.	-	.	81.5	-
O=C(Nc1nnc(S(=O)(=O)N2CCCC2)s1)c1cccc([N+](=O)[O-])c1	.	-	.	97.3	76.7	Diaphorase 10uM=50.1;Diaph ctr 30uM=-
Cc1ccc(Cc2c(-c3ccc(Cl)cc3)nc3ccc(Br)cn23)cc1	.	.	.	67	-
CC(=O)c1sc2nsc(SCCN3CCOCC3)c2c1N	.	-	.	77.6	-
COc1cc(CN2CCN(CCCc3ccccc3)C(CCO)C2)cc(OC)c1O (centres undefined)	.	-	.	61	57	Diaphorase 10uM=-;Diaph ctr 30uM=-
CN(C(=S)NC(=O)C1CC1)c1ccc(O)cc1	.	-	.	60	-
CC(=O)Nc1ccc(NS(=O)(=O)c2ccc3[nH]c(=O)[nH]c3c2)cc1	-	-	-	-	.
CCOC(=O)c1c(NC(=O)C2CCCO2)sc(C(=O)OC(C)(C)C)c1C (centres undefined)	-	-	-	63	-
O=C(NCc1ccccn1)c1cccc(S(=O)(=O)N2CCCCC2)c1	.	-	.	-	.
Nn1cnnc1N/N=C/c1ccc(Cl)c([N+](=O)[O-])c1	-	-	-	73	63	Diaphorase 10uM=82;Diaph ctr 30uM=74
Cc1ccc(-c2nc(C(=O)NCC3CCCO3)cc3c2[nH]c2ccccc23)cc1 (centres undefined)	.	-	.	-	.
Cc1cc(O)c(C(C)C)cc1NC(=O)Nc1ccc([N+](=O)[O-])cc1	.	-	.	-	.
COc1ccc2nc3cc(Cl)ccc3c(Nc3ccc(O)c(CN4CCN(C)CC4)c3)c2c1	.	-	.	108.7	45.0	Diaphorase 10uM=-;Diaph ctr 30uM=-
COc1ccc(CN(C)S(=O)(=O)c2nnc(NC(=O)c3cccc(C)c3)s2)cc1OC	.	-	.	80	64	Diaphorase 10uM=64;Diaph ctr 30uM=-
O=C(Nc1cccc([N+](=O)[O-])c1)c1ccc2ccccc2c1O	.	-	.	77.6	-
COc1ccccc1NS(=O)(=O)c1cc(N)ccc1N1CCCC1	.	-	.	70.5	-
COc1ccc(NC(=O)C2CCN(c3ncnc4c3nc3n4CCCCC3)CC2)cc1Cl	.	-	.	-	.
COc1ccc(C(=O)Nc2cc(C)c(NC(=O)c3ccccn3)cn2)cc1	.	-	.	67	-
Nc1ccccc1SCc1csc(-c2ccc(Cl)cc2)n1	.	-	.	60.3	-
CC1(OC(=O)C2CCCC2)C(=O)C=C2C=C(c3ccsc3)N(C3CC3)C=C2C1=O (centres undefined)	.	-	.	80.0	-
Nn1c(SCC(=O)NCC2CCCO2)nnc1-c1ccco1 (centres undefined)	.	-	.	-	.
Cc1c(-c2cc(Br)ccc2O)nc2cc3c(cc2c1C)OCO3	.	-	.	-	.
Cc1cc(NCCCCCCCNc2cc(C)nc3cc([N+](=O)[O-])ccc23)c2ccc([N+](=O)[O-])cc2n1	.	-	.	77.8	-
COc1ccc(NC(=O)Nc2cccc([N+](=O)[O-])c2)cc1Cl	-	-	-	61	-
CCn1ncc2c(OCc3ccc(C#N)cc3)cc(C)nc21	-	-	-	67.9	-
COc1cccc(C=Nc2cc(C(C)C)c(O)cc2C)c1O	.	-	.	114.0	66.5	Diaphorase 10uM=-;Diaph ctr 30uM=-

Screening results from PubChem.
